Experimental findings from ChEMBL document CHEMBL5625181, “Exploring the 1,3-benzoxazine chemotype for cannabinoid receptor 2 as a promising anti-cancer therapeutic” (Eur J Med Chem, 2023) are described below.

SMILES strings stand for the structures. Activity calls are given as the source filed them. No cut-off for these calls is given here.

One series relates to MDA-MB-231. Put plainly: Antiproliferative activity against human triple negative MDA-MB-231 cells assessed as change in cell proliferation by MTT assay. The series is classed as functional, cell-based. The procedure, abridged:
(§1)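 Cells seeded at 1.5 x 10^4/well and incubated overnight; sub-confluent cells treated at 37 °C for 24, 48 or 72 h. MTT added (final 1 mg/mL), 3 h at 37°C in the dark, formazan dissolved in DMSO, read at 590 nm. Expressed as % of vehicle; mean ± SEM of three experiments, each at least in quintuplicate.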
Background: Formazan colour is commonly taken as a measure of viable cells.

Series [1] has as its target T1, Cannabinoid receptor 2 (Homo sapiens, UniProt P34972). Briefly: Agonist activity at human Cannabinoid receptor 2 in BT-549 cells assessed as downregulation in ERK1/2 phosphorylation level at 10 uM and observed within 5 min by Western blot analysis relative to control. The series is classed as functional, cell-based. The procedure, abridged:
(§2)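 BT549 cells, untransfected or transfected with scramble oligo or CNR2 siRNA, incubated at 37°C with or without 10 μM compound for the indicated periods. Phospho-ERK1/2 measured by Western blot on whole lysates (20-40 µg/lane, SDS-PAGE, PVDF, enhanced chemiluminescence). Values compared with relative vehicle-treated cells.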
Background: A western blot detects proteins with antibodies after separation by electrophoresis.

Series [2] has as its system BT-549. Put plainly: Inhibition of colony formation in human BT-549 cells assessed as decrease in number of colonies at 10 uM incubated for 14 days by inverted phase contrast microscope relative to control. On the set-up: scale not given: the % may be the effect or the level left. The series is classed as functional. The settings on record: time 14 day. The procedure, abridged:
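BT549 seeded at 1 x 10^3 cells/well and grown at 37 °C for at least 14 days with vehicle or compound. Colonies fixed and stained with 6% glutaraldehyde/0.5% crystal violet for 30 min, then counted by inverted phase-contrast microscopy (10x). Expressed as % of vehicle. Three independent experiments, each at least in triplicate.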

Series [3] concerns the target T1, Cannabinoid receptor 2. Put plainly: Agonist activity at human Cannabinoid receptor 2 in BT-549 cells assessed as downregulation in ERK1/2 phosphorylation level at 10 uM by westernblot analysis. It counts as functional, cell-based. As to conditions: filed as agonist, time 5-60 min, TDE = time-dependent effect. The procedure, abridged:
as §2

For series [4], the system named is BT-549. Put plainly: Antiproliferative activity against human BT-549 cells assessed as inhibition in cell proliferation incubated after 72 hrs by MTT assay. The series is classed as functional, cell-based. The settings on record: dose 0.1-10 µM. A digest of the protocol:
as §1

Series [5] relates to BT-549. Put plainly: Antiinflammatory activity in human BT-549 cells assessed as decrease in IL-6 level at 10 uM incubated for 48 hrs by ELISA method relative to control. It counts as functional. The arrangement: scale not given: the % may be the effect or the level left. The procedure, abridged:
(§3)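 BT549 cells seeded at 1.5 x 10^4/well and treated after 24 h with vehicle or compound at 37 °C for 48 h. TNF-α and IL-6 in supernatant measured by ELISA at 450 nm against a recombinant cytokine standard curve (0-1000 pg/mL). Expressed as % of vehicle. Three independent experiments, each in triplicate.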
In general terms: ELISA stands for enzyme-linked immunosorbent assay.

In series [6] the test system is BT-549. Briefly: Antiproliferative activity against human BT-549 cells assessed as inhibition in cell proliferation at 1 to 10 uM incubated after 24 hrs by MTT assay. The series is classed as functional, cell-based. As to conditions: dose 1-10 µM. A digest of the protocol: as §1
Series [7] deals with T1, Cannabinoid receptor 2. Put plainly: Agonist activity at human Cannabinoid receptor 2 in BT-549 cells transfected with CNR2 siRNA assessed as downregulation in ERK1/2 phosphorylation level at 10 uM and observed after 5 mins by Western blot analysis relative to control. It counts as functional, cell-based. The procedure, abridged:
as §2

Series [8] relates to BT-549. Put plainly: Antiproliferative activity against human BT-549 cells transfected with CNR2 siRNA assessed as inhibition of cell proliferation at 10 uM incubated after 24 hrs by MTT assay. It counts as functional, cell-based. The procedure, abridged:
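BT549 cells transfected with 50 nM CNR2 siRNA or scramble control by lipofection. After 24 h, treated with vehicle or 10 µM compound for a further 24 h. Viability by MTT (1 mg/mL, 3 h, 37°C, 590 nm).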

For series [9], the target named is T1, Cannabinoid receptor 2. Put plainly: Agonist activity at human recombinant Cannabinoid receptor 2 by GTPgammaS binding assay. It counts as functional. The settings on record: read-out: EC50. The procedure, abridged: (§4)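 [35S]GTPγS filtration assay. Membranes (5 µg CB2 or 10 µg/well CB1), permeabilized with equal mass of saponin, preincubated 20 min at room temperature with compound (0-100 μM) in 20 mM HEPES, 100 mM NaCl, 10 mM MgCl2, 10 µM GDP, pH 7.4. Then 0.3 nM [35S]GTPγS for 30 min at 37 °C. Quintuplicate, ≥3 experiments. pEC50 from non-linear fit.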

The subject of series [10] is BT-549. Put plainly: Antiinflammatory activity in human BT-549 cells assessed as decrease in TNF-alpha level at 10 uM incubated for 48 hrs by ELISA method relative to control. It counts as functional. On the set-up: scale not given: the % may be the effect or the level left. The procedure, abridged:
as §3

The target in series [11] is T1, Cannabinoid receptor 2. Put plainly: Displacement of [3H]CP55,940 from human CB2 receptor expressed in CHO cells membrane assessed as residual activity at 0.1 uM by scintillation counting analysis relative to control. The series is classed as cell membranes. A digest of the protocol:
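Membranes (2.5 µg) from CHO cells stably expressing human CB2, in 50 mM Tris-HCl, 5 mM MgCl2, 1 mM CaCl2, 2 mg/mL BSA, pH 7.4. Incubated 30 min at 37 °C with 0.8 nM [3H]CP55,940 and 0.1 µM compound (final). Nonspecific binding with 1 µM unlabelled CP55,940. Filtered on PEI-soaked GF/B filters, scintillation counted. Quintuplicate, ≥3 experiments.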

The target of series [12] is T1, Cannabinoid receptor 2. Put plainly: Agonist activity at human Cannabinoid receptor 2 in BT-549 cells assessed as change in ERK1/2 phosphorylation level at 10 uM and observed after 10 min by westernblot analysis. It counts as functional, cell-based. A digest of the protocol:
as §2

Series [13] deals with BT-549. Put plainly: Antiinflammatory activity in human BT-549 cells transfected with CNR2 siRNA assessed as decrease in TNF-alpha level at 10 uM incubated for 48 hrs by ELISA method. It counts as functional, cell-based. A digest of the protocol: (§5)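 BT549 cells seeded at 1.5 x 10^4 cells/well, transfected with 50 nM CNR2 siRNA or scramble oligo, then treated with vehicle or 10 μM compound at 37 °C for 48 h. TNF-α and IL-6 in supernatant measured by ELISA at 450 nm. Expressed as % of vehicle; mean ± SEM of three experiments in triplicate.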

The next series concerns MCF-10A. Put plainly: Cytotoxicity activity against human MCF-10A cells assessed as change in cell proliferation by MTT assay. It counts as toxicity, cell-based. The procedure, abridged: as §1
The subject of the next series is HCC1954. Briefly: Antiproliferative activity against human HER2-positive HCC1954 cells assessed as change in cell proliferation by MTT assay. It counts as functional, cell-based. A digest of the protocol:
as §1

For a further series, the target named is Cannabinoid receptor 1 (Homo sapiens, UniProt P21554). Briefly: Agonist activity at human recombinant Cannabinoid receptor 1 by GTPgammaS binding assay. The series is classed as functional. A digest of the protocol: as §4
Series [14] has as its system BT-549. Briefly: Antiinflammatory activity in human BT-549 cells transfected with CNR2 siRNA assessed as decrease in IL-6 level at 10 uM incubated for 48 hrs by ELISA method. It counts as functional, cell-based. A digest of the protocol: as §5

T1 sequence (P34972 whole entry): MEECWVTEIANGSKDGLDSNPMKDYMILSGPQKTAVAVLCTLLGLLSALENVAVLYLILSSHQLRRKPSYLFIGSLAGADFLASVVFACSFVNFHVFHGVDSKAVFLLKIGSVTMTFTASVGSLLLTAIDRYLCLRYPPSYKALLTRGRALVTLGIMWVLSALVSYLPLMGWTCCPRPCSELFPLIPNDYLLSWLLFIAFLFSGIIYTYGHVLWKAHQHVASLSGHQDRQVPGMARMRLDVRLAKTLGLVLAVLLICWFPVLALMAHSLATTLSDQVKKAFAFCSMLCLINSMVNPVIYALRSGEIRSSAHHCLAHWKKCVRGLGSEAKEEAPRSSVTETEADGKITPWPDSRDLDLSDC
Chain of Cannabinoid receptor 1 (P21554 whole entry): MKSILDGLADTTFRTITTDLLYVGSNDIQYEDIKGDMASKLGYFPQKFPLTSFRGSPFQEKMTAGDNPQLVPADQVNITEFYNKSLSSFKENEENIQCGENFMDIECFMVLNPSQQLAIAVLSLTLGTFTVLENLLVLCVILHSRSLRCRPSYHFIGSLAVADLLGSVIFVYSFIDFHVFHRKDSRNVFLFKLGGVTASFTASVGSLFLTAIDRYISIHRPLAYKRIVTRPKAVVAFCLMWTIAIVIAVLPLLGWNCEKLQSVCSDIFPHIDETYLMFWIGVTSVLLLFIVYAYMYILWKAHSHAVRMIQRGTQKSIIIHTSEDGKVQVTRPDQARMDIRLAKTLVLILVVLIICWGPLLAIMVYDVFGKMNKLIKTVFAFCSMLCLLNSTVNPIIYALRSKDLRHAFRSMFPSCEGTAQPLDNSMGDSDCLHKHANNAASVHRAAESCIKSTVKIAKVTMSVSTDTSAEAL

In the case of `O=C1c2ccc(OS(=O)(=O)c3cccs3)cc2OC2(CCCCC2)N1Cc1ccccc1`, the result in the series on MDA-MB-231 and in the series with HCC1954 was Active. The Activity on Cannabinoid receptor 2 [1] is 30%; with BT-549 [2] it was 75.4%; on Cannabinoid receptor 2 [3], “Tde”; with BT-549 [5] it was “<=70%”; with BT-549 [10], “<=50%”; on Cannabinoid receptor 2 [11] it was less than 80%. Further, the Activity entry with MCF-10A is given as “Non-Toxic”. In the series on BT-549 [4], the inhibition result was “Dose-Dependent Effect”. For the same molecule, the inhibition result with BT-549 [6] was “Active”. The outcome at Cannabinoid receptor 2 [7], in the series with BT-549 [8], on Cannabinoid receptor 2 [12], in the series with BT-549 [13] and in the series on BT-549 [14] was inactive. Also, the EC50 is 0.11 µM on Cannabinoid receptor 2 [9], more than 10 µM on Cannabinoid receptor 1 (read-out: EC50) and more than 10 µM on Cannabinoid receptor 1 (read-out: pEC50 (converted)).
